Assay results published in ChEMBL document CHEMBL1146764, “Synthesis and evaluation of novel 1,4-naphthoquinone derivatives as antiviral, antifungal and anticancer agents” (2004).
Values after ≈ are worked out from the molar mass of the structure shown.

Assays:
[1] = tested on: Agrobacterium tumefaciens; assay: Minimum inhibitory concentration towards Agrobacterium tumefaciens; format: functional
[2] = tested on: Pseudomonas aeruginosa; assay: Minimum inhibitory concentration towards Pseudomonas aeruginosa; format: functional
[3] = tested on: Aspergillus fumigatus; assay: Minimum inhibitory concentration towards Aspergillus fumigatus; format: functional
[4] = tested on: Candida albicans; assay: Minimum inhibitory concentration towards Candida albicans; format: functional
[5] = tested on: Klebsiella pneumoniae; assay: Minimum inhibitory concentration towards Klebsiella pneumoniae; format: functional
[6] = tested on: Microsporum canis; assay: Minimum inhibitory concentration towards Microsporum canis; format: functional
[7] = tested on: Staphylococcus aureus; assay: Minimum inhibitory concentration towards Staphylococcus aureus; format: functional
[8] = tested on: Cryptococcus neoformans; assay: Minimum inhibitory concentration towards Cryptococcus neoformans; format: functional
[9] = tested on: Trichophyton benhamiae; assay: Minimum inhibitory concentration towards Trichophyton mentagrophytes; format: functional, Trichophyton mentagraphytes
[10] = tested on: Cryptococcus neoformans; assay: Minimum inhibitory concentration towards C. neoformans; value ranges from 3.5-3.9 ug/mL; format: functional, organism-based
[11] = tested on: Candida albicans; assay: Minimum inhibitory concentration towards C. albicans; value ranges from 7.8-7.9 ug/mL; format: functional, organism-based
[12] = tested on: Rattus norvegicus; assay: Number of survivors out of 6 rats treated at 3.12 mg/kg; format: functional
Procedure, shortened: (§1)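 Lymphoid leukaemia L-1210 in rats, six animals per dose group, doses 1.56–25 mg/kg. Survivors counted per group. T/C (%) compares a tumour evaluation parameter in treated versus control animals.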

[13] = tested on: Rattus norvegicus; assay: Anticancer activity against Lymphoid Leukemia L-1210 in rats at dose of 1.56 mg/kg; format: functional; procedure, shortened: as §1
[14] = tested on: Rattus norvegicus; assay: Anticancer activity against Lymphoid Leukemia L-1210 in rats at dose of 6.25 mg/kg; format: functional; procedure, shortened: as §1
[15] = tested on: Rattus norvegicus; assay: Anticancer activity against Lymphoid Leukemia L-1210 in rats at dose of 3.12 mg/kg; format: functional; procedure, shortened: as §1
[16] = tested on: Rattus norvegicus; assay: Number of survivors out of 6 rats treated at 6.25 mg/kg; format: functional; procedure, shortened: as §1
[17] = tested on: Rattus norvegicus; assay: Number of survivors out of 6 rats treated at 1.56 mg/kg; format: functional; procedure, shortened: as §1
[18] = tested on: Rattus norvegicus; assay: Number of survivors out of 4 rats treated at 10 mg/kg; format: functional
Procedure, shortened: (§2)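 Lymphoid leukaemia P 388 in rats, four animals per group, given 10 mg/kg. Survivors counted. Activity expressed as T/C (%) of treated versus control.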

[19] = tested on: Rattus norvegicus; assay: Anticancer activity against lymphoid leukemia P388 in rats at a dose of 10 mg/kg; format: functional; procedure, shortened: as §2
[20] = tested on: Influenza A virus; assay: In vitro antiviral activity of compound against Influenza-A virus; format: functional
[21] = tested on: Rattus norvegicus; assay: Number of survivors out of 6 rats treated at 25 mg/kg; format: functional; procedure, shortened: as §1
[22] = tested on: Rattus norvegicus; assay: Anticancer activity against Lymphoid Leukemia L-1210 in rats at dose of 25.0 mg/kg; Toxic; format: functional, organism-based; set-up: dose 25 mg/kg
[23] = tested on: Rattus norvegicus; assay: Number of survivors out of 6 rats treated at 12.5 mg/kg; format: functional
[24] = tested on: Rattus norvegicus; assay: Anticancer activity against Lymphoid Leukemia L-1210 in rats at dose of 12.5 mg/kg; format: functional

O=C(O)CCCSC1=CC(=O)c2c(O)ccc(O)c2C1=O
MIC [1]: 12.5 µg/mL (≈ 40.5 µM) | MIC [2]: > 50 µg/mL | MIC [3]: > 50 µg/mL | MIC [4]: 3.12 µg/mL (≈ 10.1 µM) | MIC [5]: 50 µg/mL (≈ 162 µM) | MIC [6]: 3.12 µg/mL (≈ 10.1 µM) | MIC [7]: > 50 µg/mL | MIC [8]: 1.56 µg/mL (≈ 5.06 µM) | MIC [9]: 3.12 µg/mL (≈ 10.1 µM)

NYSTATIN
MIC [10]: 3.9 µg/mL | MIC [11]: 7.9 µg/mL

O=C(O)CCCSC1=CC(=O)c2ccccc2C1=O
Survivors [12]: 6 | T/C [13]: 89% | T/C [14]: 100% | MIC [3]: > 50 µg/mL | MIC [4]: > 50 µg/mL | T/C [15]: 96% | MIC [5]: 50 µg/mL (≈ 181 µM) | Survivors [16]: 6 | MIC [6]: > 50 µg/mL | MIC [7]: 12.5 µg/mL (≈ 45.2 µM) | MIC [8]: > 50 µg/mL | Survivors [17]: 6 | MIC [9]: 25 µg/mL (≈ 90.5 µM)

GENTAMICIN
MIC [2]: 0.78 µg/mL | MIC [5]: 0.39 µg/mL | MIC [7]: 0.78 µg/mL

O=C1C=C(SCCC(=O)N2CCCCC2)C(=O)c2ccccc21
Survivors [18]: 4 | T/C [19]: 30%

O=C1C(Sc2cccc3ccccc23)=C(Sc2cccc3ccccc23)C(=O)c2ccccc21
MIC [1]: > 50 µg/mL | MIC [2]: > 50 µg/mL | MIC [5]: > 50 µg/mL | MIC [7]: 50 µg/mL (≈ 105 µM)

NC(=O)CCSC1=CC(=O)c2ccccc2C1=O
Survivors [18]: 4 | T/C [19]: 49%

O=C1C=C(Sc2ccccc2)C(=O)c2ccccc21
MIC [1]: > 50 µg/mL | MIC [2]: > 50 µg/mL | MIC [3]: 25 µg/mL (≈ 93.9 µM) | MIC [4]: 12.5 µg/mL (≈ 46.9 µM) | MIC [5]: > 50 µg/mL | MIC [6]: < 0.98 µg/mL | MIC [7]: 25 µg/mL (≈ 93.9 µM) | MIC [8]: 1.56 µg/mL (≈ 5.86 µM) | MIC [9]: < 0.78 µg/mL

O=C(O)CCSC1=CC(=O)c2c(O)ccc(O)c2C1=O
Inhibition [20]: 52%

O=C(O)CCCSC1=CC(=O)c2c(Cl)ccc(O)c2C1=O
MIC [3]: > 50 µg/mL | MIC [4]: > 50 µg/mL | MIC [6]: > 50 µg/mL | MIC [8]: > 50 µg/mL | MIC [9]: 25 µg/mL (≈ 76.5 µM)

O=C(O)CCSC1=CC(=O)c2ccccc2C1=O
MIC [1]: 25 µg/mL (≈ 95.3 µM) | Survivors [21]: 1 | MIC [2]: 12.5 µg/mL (≈ 47.7 µM) | T/C [14]: 115% | MIC [5]: 50 µg/mL (≈ 191 µM) | T/C [22]: Toxic | Survivors [16]: 6 | Survivors [23]: 6 | MIC [7]: 12.5 µg/mL (≈ 47.7 µM) | T/C [24]: 110%

O=C(O)c1ccccc1SC1=CC(=O)c2c(Cl)ccc(O)c2C1=O
MIC [1]: > 50 µg/mL | MIC [2]: 50 µg/mL (≈ 139 µM) | MIC [3]: > 50 µg/mL | MIC [4]: > 50 µg/mL | MIC [5]: 25 µg/mL (≈ 69.3 µM) | MIC [6]: > 50 µg/mL | MIC [7]: > 50 µg/mL | MIC [8]: > 50 µg/mL | MIC [9]: 25 µg/mL (≈ 69.3 µM)

O=C1C(Sc2cccc3ccccc23)=C(Sc2cccc3ccccc23)C(=O)c2c(Cl)ccc(O)c21
MIC [3]: > 50 µg/mL | MIC [4]: 50 µg/mL (≈ 95.2 µM) | MIC [6]: > 50 µg/mL | MIC [8]: > 50 µg/mL | MIC [9]: 50 µg/mL (≈ 95.2 µM)

O=C1C=CC(=O)C(Sc2ccccc2C(=O)O)=C1
MIC [1]: > 50 µg/mL | MIC [2]: 25 µg/mL (≈ 96.1 µM) | MIC [3]: > 50 µg/mL | MIC [4]: > 50 µg/mL | MIC [5]: 25 µg/mL (≈ 96.1 µM) | MIC [6]: > 50 µg/mL | MIC [7]: > 50 µg/mL | MIC [8]: 50 µg/mL (≈ 192 µM) | MIC [9]: > 50 µg/mL

O=C1C(=O)c2ccccc2C(O)=C1Sc1ccccc1
Inhibition [20]: 50% | MIC [3]: > 50 µg/mL | MIC [4]: 25 µg/mL (≈ 88.6 µM) | MIC [6]: 25 µg/mL (≈ 88.6 µM) | MIC [8]: > 50 µg/mL | MIC [9]: 6.25 µg/mL (≈ 22.1 µM)

C[C@@H]1[C@H](O)[C@@H](C)/C=C/C=C/C=C/C=C/C=C/C=C/C=C/[C@H](O[C@@H]2O[C@H](C)[C@@H](O)[C@H](N)[C@@H]2O)C[C@@H]2O[C@](O)(C[C@@H](O)C[C@@H](O)[C@H](O)CC[C@@H](O)C[C@@H](O)CC(=O)O[C@H]1C)C[C@H](O)[C@H]2C(=O)O [AMPHOTERICIN B]
MIC [4]: 0.39 µg/mL (≈ 0.422 µM) | MIC [6]: 1.56 µg/mL (≈ 1.69 µM) | MIC [8]: 0.78 µg/mL (≈ 0.844 µM) | MIC [9]: 1.56 µg/mL (≈ 1.69 µM)

Clc1ccc(COC(Cn2ccnc2)c2ccc(Cl)cc2Cl)c(Cl)c1 (stereo not drawn) [MICONAZOLE]
MIC [3]: 12.5 µg/mL (≈ 30 µM) | MIC [4]: 25 µg/mL (≈ 60.1 µM) | MIC [6]: < 0.78 µg/mL | MIC [8]: 12.5 µg/mL (≈ 30 µM) | MIC [9]: < 0.78 µg/mL

O=C1C(Sc2ccccc2)=C(Sc2ccccc2)C(=O)c2c(Cl)ccc(O)c21
MIC [3]: 50 µg/mL (≈ 118 µM) | MIC [4]: > 50 µg/mL | MIC [6]: 50 µg/mL (≈ 118 µM) | MIC [8]: > 50 µg/mL | MIC [9]: > 50 µg/mL

O=C1C=CC(=O)c2c1c(O)c1sc3ccccc3c(=O)c1c2O
MIC [3]: > 50 µg/mL | MIC [4]: > 50 µg/mL | MIC [6]: > 50 µg/mL | MIC [8]: > 50 µg/mL | MIC [9]: 25 µg/mL (≈ 77.1 µM)
